The source made the active and inactive calls. The calls are words filed in the database; no cut-off is given here.
Assays:
MDCK-II = assay: Cytotoxicity against dog MDCK-II cells at 5 uM; assay type: toxicity, cell-based, Canis lupus familiaris
Outline: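 MDCK-II monolayers were exposed to compound at the highest tested concentration of 5 μM in Opti-MEM at 37 °C, 5% CO2, for 4 days. Cytotoxicity was judged by microscopic inspection.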

[1] = Inhibition of Influenza virus A/Netherlands/602/2009 Neuraminidase using MUNANA as substrate incubated for 60 mins by fluorescence based whole virus assay
Outline: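 Whole Neth09H1N1 virus served as the NA source in place of recombinant protein. Compounds were serially diluted 1:2 in 50 mM Tris-HCl, 4 mM CaCl2, pH 6.0, with a fixed non-saturating amount of virus. MUNANA was added to 100 μM final, 37 °C for 60 min, then stopped with 0.1 M glycine, 25% ethanol, pH 10.7. Fluorescence read at ex 340/em 490 nm; IC50 determined.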

[2] = Inhibition of Influenza A virus (A/Anascrecca/Spain/1460/2008(H7N9)) recombinant Neuraminidase using MUNANA as substrate incubated for 60 mins by fluorescence based assay
Outline: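 Recombinant soluble tetrameric NA (N9 from A/Anascrecca/Spain/1460/2008 or N1 from A/Wisconsin/09/2013) was made in HEK293T cells and purified on Strep-Tactin. Compounds were serially diluted 1:2 in 50 mM Tris-HCl, 4 mM CaCl2, pH 6.0, with a fixed non-saturating amount of NA. MUNANA was added to 100 μM final, 37 °C for 60 min, then stopped with glycine/ethanol at pH 10.7. Fluorescence read at ex 340/em 490 nm; […].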

Influenza A virus [3] = assay: Antiviral activity against Influenza virus A/Netherlands/602/2009 assessed as inhibition of virus-LAMP1 binding at 10 uM by biolayer interferometry streptavidin sensor based assay; assay type: functional, organism-based
Outline: (§1)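 Biolayer interferometry was run at 30 °C in PBS with Ca/Mg, shaking at 1000 rpm. Streptavidin sensors were loaded to saturation with biotinylated LAMP1 carrying increased α2,6-linked sialic acids, then dipped into Neth09H1N1 virus mixed with variable compound concentrations. […] Controls had no compound, or OC only.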

Influenza A virus [4] = assay: Inhibition of Influenza virus A/Netherlands/602/2009 hemagglutinin assessed as reduction of virus-LAMP1 binding in presence of oseltamivir carboxylate by biolayer interferometry; outline: as §1

SMILES	Activity (MDCK-II)	IC50 [1]	IC50 [2]	inhibition (Influenza A virus [3])	inhibition (Influenza A virus [4])
CC[C@@H](CCCCc1cn([C@H]2[C@H](OC(C)=O)[C@@H](OC(C)=O)[C@H](n3cc(CCCC[C@H](CC)O[C@@H]4OC(C(=O)O)=C[C@H](O)[C@H]4NC(C)=O)nn3)O[C@@H]2COC(C)=O)nn1)O[C@@H]1OC(C(=O)O)=C[C@H](O)[C@H]1NC(C)=O	Non-Toxic	–	–	–	–
CC[C@@H](CCCCc1cn([C@H]2[C@H](OC(C)=O)[C@@H](OC(C)=O)[C@H](n3cc(CCCC[C@H](CC)O[C@@H]4OC(C(=O)O)=C[C@H](O)[C@H]4NC(C)=O)nn3)O[C@@H]2CO)nn1)O[C@@H]1OC(C(=O)O)=C[C@H](O)[C@H]1NC(C)=O	Non-Toxic	1500 nM	5200 nM	–	–
CCC(CC)O[C@@H]1C=C(C(=O)O)C[C@H](N)[C@H]1NC(C)=O [OSELTAMIVIR CARBOXYLATE]	Non-Toxic	–	–	–	–
CCC(CC)O[C@@H]1OC(C(=O)O)=C[C@H](O)[C@H]1NC(C)=O	–	–	470 nM	–	–
CC[C@@H](CCCCc1cn([C@H]2[C@H](O)[C@@H](O)[C@H](n3cc(-c4ccc(-c5cn([C@@H]6O[C@H](CO)[C@@H](n7cc(-c8cc(O)c(-c9cn([C@@H]%10O[C@H](CO)[C@@H](n%11cc(-c%12ccc(-c%13cn([C@@H]%14O[C@H](CO)[C@@H](n%15cc(CCCC[C@H](CC)O[C@@H]%16OC(C(=O)O)=C[C@H](O)[C@H]%16NC(C)=O)nn%15)[C@H](O)[C@H]%14O)nn%13)cc%12)nn%11)[C@H](O)[C@H]%10O)nn9)cc8O)nn7)[C@H](O)[C@H]6O)nn5)cc4)nn3)O[C@@H]2CO)nn1)O[C@@H]1OC(C(=O)O)=C[C@H](N)[C@H]1NC(C)=O	Non-Toxic	–	–	Active	–
CC[C@@H](CCCCc1cn([C@H]2[C@H](O)[C@@H](O)[C@H](n3cc(-c4ccc(-c5cn([C@@H]6O[C@H](CO)[C@@H](n7cc(CCCC[C@H](CC)O[C@@H]8OC(C(=O)O)=C[C@H](O)[C@H]8NC(C)=O)nn7)[C@H](O)[C@H]6O)nn5)cc4)nn3)O[C@@H]2CO)nn1)O[C@@H]1OC(C(=O)O)=C[C@H](O)[C@H]1NC(C)=O	Non-Toxic	80 nM	3300 nM	Active	–
C#CCCCC[C@@H](CC)O[C@@H]1OC(C(=O)O)=C[C@H](O)[C@H]1NC(C)=O	–	–	28200 nM	–	–
C#CCCC[C@H](CC)O[C@@H]1CC(C(=O)O)=C[C@H](O)[C@H]1NC(C)=O	Non-Toxic	–	2900 nM	Active	–
CC[C@@H](CCCCc1cn([C@H]2[C@H](O)[C@@H](O)[C@H](n3cc(-c4ccc(-c5cn([C@H]6[C@H](O)[C@@H](O)[C@H](n7cc(-c8ccc(-c9cn([C@@H]%10O[C@H](CO)[C@@H](n%11cc(CCCC[C@H](CC)O[C@@H]%12OC(C(=O)O)=C[C@H](O)[C@H]%12NC(C)=O)nn%11)[C@H](O)[C@H]%10O)nn9)cc8)nn7)O[C@@H]6CO)nn5)cc4)nn3)O[C@@H]2CO)nn1)O[C@@H]1OC(C(=O)O)=C[C@H](O)[C@H]1NC(C)=O	Non-Toxic	–	–	Active	Active

From ChEMBL document CHEMBL5154910, “Preventing Influenza A Virus Infection by Mixed Inhibition of Neuraminidase and Hemagglutinin by Divalent Inhibitors” (J Med Chem, 2022)
